We go through 14 molecules from PubChem BioAssay.

Test [1] can be described thus: Her2 expression decrease, cell viability multiplex – SKBR3 breast tumor cells, AlphaScreen, ATP viability, primary screen (AID 461;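 active = Her2 level under about 52% in both replicate screens, with viability over 70% of control, limit read from the data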;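 as to Her2 level: lower value means less Her2 protein in the cells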;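 as to viability: percent of carrier control wells set as 100% viability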). The conditions noted are these: SKBR3 Her2 protein level, 18-24 h, measured here: SKBR3 viability, ATP luminescence, at 10 µM.
For test [2], the target named is Receptor tyrosine-protein kinase erbB-2 (Homo sapiens) (UniProt P04626). Described as above. The conditions noted are these: 18-24 h, at 10 µM, stronger effect = lower value.
Receptor tyrosine-protein kinase erbB-2 (Homo sapiens), sequence (P04626 whole entry, looked up): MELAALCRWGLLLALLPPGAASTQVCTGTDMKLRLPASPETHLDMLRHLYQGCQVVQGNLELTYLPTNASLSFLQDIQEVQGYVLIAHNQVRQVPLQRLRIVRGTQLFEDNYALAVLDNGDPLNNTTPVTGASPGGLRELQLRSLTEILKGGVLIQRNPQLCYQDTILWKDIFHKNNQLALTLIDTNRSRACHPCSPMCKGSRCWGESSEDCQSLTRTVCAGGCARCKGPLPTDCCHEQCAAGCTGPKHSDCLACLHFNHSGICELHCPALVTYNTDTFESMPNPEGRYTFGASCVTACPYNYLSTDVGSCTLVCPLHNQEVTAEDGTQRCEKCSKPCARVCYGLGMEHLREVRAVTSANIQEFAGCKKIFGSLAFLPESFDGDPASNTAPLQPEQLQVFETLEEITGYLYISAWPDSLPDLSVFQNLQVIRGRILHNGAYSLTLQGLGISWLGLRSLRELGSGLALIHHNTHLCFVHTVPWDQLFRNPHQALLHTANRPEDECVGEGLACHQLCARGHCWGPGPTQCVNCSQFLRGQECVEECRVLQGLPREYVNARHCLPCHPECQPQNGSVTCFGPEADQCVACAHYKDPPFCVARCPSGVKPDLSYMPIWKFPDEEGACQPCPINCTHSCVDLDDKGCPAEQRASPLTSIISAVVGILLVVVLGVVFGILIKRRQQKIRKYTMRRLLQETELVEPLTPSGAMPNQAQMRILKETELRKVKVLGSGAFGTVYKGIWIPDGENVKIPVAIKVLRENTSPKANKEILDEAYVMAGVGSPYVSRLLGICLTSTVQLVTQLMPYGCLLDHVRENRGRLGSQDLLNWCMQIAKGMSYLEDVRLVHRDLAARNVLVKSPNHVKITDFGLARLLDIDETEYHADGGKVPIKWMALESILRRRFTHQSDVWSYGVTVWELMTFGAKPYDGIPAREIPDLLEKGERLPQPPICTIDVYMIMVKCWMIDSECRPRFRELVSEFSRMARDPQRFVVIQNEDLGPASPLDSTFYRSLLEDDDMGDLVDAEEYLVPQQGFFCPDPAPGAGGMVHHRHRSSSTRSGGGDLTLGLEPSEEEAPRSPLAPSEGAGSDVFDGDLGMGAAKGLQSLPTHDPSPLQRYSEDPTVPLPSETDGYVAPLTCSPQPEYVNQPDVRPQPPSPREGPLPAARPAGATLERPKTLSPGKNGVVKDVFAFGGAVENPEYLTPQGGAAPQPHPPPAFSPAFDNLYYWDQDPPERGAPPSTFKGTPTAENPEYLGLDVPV
Test [3] in a line: reduced viability of SK-BR-3 breast cancer cells – cell-based, 24 h, human, pilot screen (AID 572;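 active = viability at or below 10% of carrier control in both of two separate runs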;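 also: compound exposure lasted between 18 and 24 h rather than exactly 24 h; 100% = carrier-treated control wells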). The conditions noted are these: SK-BR-3 viability, CellTiter-Glo luminescence, at 10 µM, stronger effect = lower value.
A short description of test [4]: HUVEC growth inhibition – cell-based, human, primary screen (AID 575).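 Also: 100% = median of untreated cell wells with 0.1% DMSO on each plate.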 The following applies: HUVEC proliferation, CellTiter-Glo luminescence, 72 h; at 10 µM; stronger effect = lower value. The gist of the method:
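Test system: primary human umbilical vein endothelial cells; medium: endothelial basal medium with 2% FBS plus growth supplements; dosing: 10 µM compound only; times: 72 h treatment at 37 °C; signal: CTG luminescence; read-out: % viability relative to median vehicle-well signal on each plate; control set: vehicle and MePR control wells; plate: 384-well, collagen-coated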
Background: ATP-based viability assays read luminescence as a measure of living cells.

The nature of test [5]: H69AR cell proliferation blockers – human, duplicate replicates, primary screen (AID 580;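 active = viability at or under a set limit in both replicates, limit being median viability minus 3 SD, cut at about 48% in these data, passing the limit was not always enough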;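 also: 100% = mean luminescence of untreated wells and 0% = no signal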). The following applies: H69AR lung tumor cells viability, ATP luminescence, 72 h; at 10 µM; stronger effect = lower value.
A short description of test [6]: MRP1 drug-resistance reversers in H69AR cells – cell-based, doxorubicin co-treatment, pilot screen (AID 601;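 active = viability loss from added drug above about 55%, and viability with drug at most 40%, in both replicates, limit read from the data, passing the limit was not always enough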). The following applies: CellTiter-Glo, 72 h, at 10 µM; for differential viability (reversal): stronger effect = higher value.
A short description of test [7]: yeast transport mutant growth inhibition pilot in 384-well plates, post-Golgi transport modulator project (AID 636; in the data active = inhibition above about 31%). The conditions noted are these: absorbance 615 nm, about 18 h, stronger effect = higher value.
Test [8] can be described thus: growth suppression of yeast trafficking mutant, preliminary HTS, modulators of trafficking downstream of Golgi apparatus project, 1536-format plate, OD 615 nm (AID 637; in the data active = inhibition above about 30%). The following applies: yeast transport mutant growth, absorbance 615 nm, 18 h; stronger effect = higher value.
Where [9] appears, read: H69AR cells + 2 uM doxorubicin, measured here: viability with 2 uM doxorubicin, stronger effect = lower value.
Where [10] appears, read: H69AR cells, compound alone cytotoxicity.

Structures are written as SMILES. Calls of active or inactive are those of the source.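 The calls were made as follows, unless noted: active = viability at or below 30% in both replicate assays; inconclusive = viability at or below 30% in just one of the two assays; inactive = the rest.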

`Cc1cc(N2CCC3(CC2)OCCO3)n2nc(C)c(-c3ccc(Cl)cc3)c2n1`: the viability in test [1] was 84.5%; in test [3], 84.5% (inactive); in test [4] it was 71.9% (inactive); in test [5], 90.9% (inactive); in test [6] (setting [9]), 78.4%; in test [6] (setting [10]), 90.9%. For the same molecule, in test [2], the Her2 level is 84% (inactive). Moreover, the differential viability (reversal) in test [6] (H69AR cells + 2 uM doxorubicin) is 12.5% (inactive). Further, the results for the inhibition in test [7] and in test [8] were -5.68% (inactive) and 2.38% (inactive), respectively.

As to `O=C(C(c1ccccc1)c1ccccc1)N1CCN(Cc2ccccn2)CC1`, the viability is 81% in test [1]; 81% (inactive) in test [3]; 84.7% (inactive) in test [4]; 93.4% (inactive) in test [5]; 93.8% in test [6] (setting [9]); 93.4% in test [6] (setting [10]). In addition, the Her2 level in test [2] is 112% (inactive). For the same molecule, the differential viability (reversal) in test [6] (H69AR cells + 2 uM doxorubicin) is -0.39% (inactive). In addition, the inhibition in test [7] was -1.03% (inactive); in test [8] it was -5.83% (inactive).

As to `Cc1cc(OCC(=O)N2CCOCC2)cc2oc(=O)c3ccccc3c12`, the viability is 108% in test [1]; 108% (inactive) in test [3]; 109% (inactive) in test [4]; 85.1% (inactive) in test [5]; 85.9% in test [6] (setting [9]); 85.1% in test [6] (setting [10]). Besides, the Her2 level in test [2] was 100% (inactive). In test [6] (H69AR cells + 2 uM doxorubicin), the differential viability (reversal) was -0.74% (inactive). Besides, the inhibition was 0.39% (inactive) in test [7] and -10.8% (inactive) in test [8].

On to `Cc1occc1-c1nnc(SCC(=O)N2CCc3ccccc32)o1`, for which the viability in test [1] was 98.5%; in test [3] it was 98.5% (inactive); in test [4] it was 85.8% (inactive); in test [5], 3.12% (active); in test [6] (setting [9]), 2.5%; in test [6] (setting [10]), 3.12%. Moreover, the Her2 level in test [2] is 82.5% (inactive). For the same molecule, the differential viability (reversal) in test [6] (H69AR cells + 2 uM doxorubicin) is 0.62% (inactive). The inhibition in test [7] is -3.01% (inactive); in test [8], -3.02% (inactive).

For the molecule `Cc1ccc(NC(=O)c2cc(S(=O)(=O)N3CCC4(CC3)OCCO4)ccc2F)cc1`, the viability was 101% in test [1]; 101% (inactive) in test [3]; 90.7% (inactive) in test [4]; 99.3% (inactive) in test [5]; 96.7% in test [6] (setting [9]); 99.3% in test [6] (setting [10]). In addition, the Her2 level in test [2] was 143% (inactive). The differential viability (reversal) in test [6] (H69AR cells + 2 uM doxorubicin) is 2.58% (inactive). For the same molecule, the inhibition in test [7] is 1.97% (inactive); in test [8], -11% (inactive).

Regarding `CCOC(=O)N1CCN(Cc2cc(=O)oc3ccc4ccccc4c23)CC1`, the viability in test [1] is 91.5%; in test [3], 91.5% (inactive); in test [4], 79.9% (inactive); in test [5] it was 87.3% (inactive); in test [6] (setting [9]) it was 79.6%; in test [6] (setting [10]), 87.3%. Besides, in test [2], the Her2 level is 86% (inactive). Moreover, the differential viability (reversal) in test [6] (H69AR cells + 2 uM doxorubicin) is 7.66% (inactive). The figures for the inhibition in test [7] and in test [8] were -7.07% (inactive) and 2.86% (inactive), respectively.

As for `O=C(CN1CCOCC1)N1CCN(C(=O)CN2CCOCC2)CC1`, the viability in test [1] was 102%; in test [3], 102% (inactive); in test [4], 93.7% (inactive); in test [5], 104% (inactive); in test [6] (setting [9]), 88.9%; in test [6] (setting [10]), 104%. Further, the Her2 level in test [2] is 99.5% (inactive). In addition, the differential viability (reversal) in test [6] (H69AR cells + 2 uM doxorubicin) was 15.6% (inactive). Further, the results for the inhibition in test [7] and in test [8] were -3.73% (inactive) and 1.97% (inactive), respectively.

Turning to `CCC(=O)N1Cc2ccccc2-c2ccccc2C1=O`, the viability is 102% in test [1]; 102% (inactive) in test [3]; 80.1% (inactive) in test [4]; 90% (inactive) in test [5]; 85.2% in test [6] (setting [9]); 90% in test [6] (setting [10]). The Her2 level in test [2] was 91% (inactive). For the same molecule, the differential viability (reversal) in test [6] (H69AR cells + 2 uM doxorubicin) was 4.75% (inactive). In addition, the inhibition in test [7] was -5.06% (inactive); in test [8], 4.76% (inactive).

With `Cc1nc(N2CCC(C)CC2)c2c(C)c(C(=O)O)sc2n1`, the viability in test [1] was 100%; in test [3], 100% (inactive); in test [4], 74.2% (inactive); in test [5] it was 84.9% (inactive); in test [6] (setting [9]), 81.3%; in test [6] (setting [10]), 84.9%. The Her2 level in test [2] is 77% (inactive). The differential viability (reversal) in test [6] (H69AR cells + 2 uM doxorubicin) is 3.62% (inactive). Also, the figures for the inhibition in test [7] and in test [8] were -4.74% (inactive) and -6.33% (inactive), respectively.

With `O=C(OCCN1C(=O)c2ccccc2C1=O)c1ccc(S(=O)(=O)N2CCCCCC2)cc1`, the viability is 114% in test [1]; 114% (inactive) in test [3]; 78.5% (inactive) in test [4]; 105% (inactive) in test [5]; 87.6% in test [6] (setting [9]); 105% in test [6] (setting [10]). For the same molecule, the Her2 level in test [2] is 76.5% (inactive). For the same molecule, the differential viability (reversal) in test [6] (H69AR cells + 2 uM doxorubicin) was 17.6% (inactive). Also, the figures for the inhibition in test [7] and in test [8] were -6.22% (inactive) and 1.11% (inactive), respectively.

In the case of `Cc1ccc2c(c1C)NC(C)CC2C` (stereo not given), the viability was 100% in test [1]; 100% (inactive) in test [3]; 103% (inactive) in test [4]; 97.2% (inactive) in test [5]; 88.2% in test [6] (setting [9]); 97.2% in test [6] (setting [10]). Also, the Her2 level in test [2] was 82% (inactive). Besides, in test [6] (H69AR cells + 2 uM doxorubicin), the differential viability (reversal) is 8.96% (inactive). The inhibition was -0.39% (inactive) in test [7] and -0.73% (inactive) in test [8].

Turning to `Cc1ccc(CCNC(=O)Cn2cccc2)cc1`, the viability in test [1] is 112%; in test [3], 112% (inactive); in test [4], 110% (inactive); in test [5] it was 99.5% (inactive); in test [6] (setting [9]), 94%; in test [6] (setting [10]), 99.5%. Also, the Her2 level in test [2] was 98% (inactive). For the same molecule, the differential viability (reversal) in test [6] (H69AR cells + 2 uM doxorubicin) was 5.51% (inactive). Further, the figures for the inhibition in test [7] and in test [8] were -4.73% (inactive) and 0.67% (inactive), respectively.

As for `Cc1cc(C(=O)OCCO)c(C#N)c(N)n1`, the viability is 92% in test [1]; 92% (inactive) in test [3]; 95.9% (inactive) in test [4]; 92.1% (inactive) in test [5]; 97.6% in test [6] (setting [9]); 92.1% in test [6] (setting [10]). Further, in test [2], the Her2 level was 90.5% (inactive). Besides, the differential viability (reversal) in test [6] (H69AR cells + 2 uM doxorubicin) was -5.51% (inactive). Also, the results for the inhibition in test [7] and in test [8] were -3.87% (inactive) and 1.94% (inactive), respectively.

On to `CCCN1C=CC(=C2C(=O)c3ccccc3C2=O)C=C1`, for which the viability in test [1] was 88%; in test [3], 88% (inactive); in test [4] it was 42.9% (inactive); in test [5], 40.8% (active); in test [6] (setting [9]), 43.8%; in test [6] (setting [10]), 40.8%. In test [2], the Her2 level was 123% (inactive). Moreover, the differential viability (reversal) in test [6] (H69AR cells + 2 uM doxorubicin) was -3% (inactive). The values for the inhibition in test [7] and in test [8] were -1.92% (inactive) and 1% (inactive), respectively.

The viability is a read-out of living cells in per cent, often relative to untreated cells. As a reminder, the inhibition is the relative decrease from the control value, in per cent.
